Data published in article PMC7606109 (Acta Pharmaceutica Sinica. B, 2020).

Test: MTT cell toxicity assay
Type: cell-based
Settings: human, HeLa cells
Summary of the method: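 HeLa cells grown in DMEM with 10% heat-inactivated FBS and 1% penicillin/streptomycin, 5% CO2, 37 °C. Exponentially growing cells were seeded at 2–6 × 10^3 per well and left 24 h, then exposed to graded test compound concentrations for 48 h. MTT (5 mg/mL stock) was added for 2–4 h at 37 °C. Formazan was dissolved in DMSO and read at 492 nm. Mean ± SD, n = 3.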

NS(=O)(=O)NCCNc1nonc1C(=NO)Nc1ccc(F)c(Br)c1 [Epa, Epacadostat]
IC50 at 48 h: > 40 µM
